Results reported in ChEMBL document CHEMBL1146825, “Triaryl methane derivatives as antiproliferative agents” (Bioorg Med Chem Lett, 2004).

Experiments:
NIH3T3 [1] = assay: Mitogen-induced cell proliferation assay to evaluate the antiproliferative effect in NIH 3T3 cells; format: functional, cell-based; details: Mus musculus
How it was run: (§1)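 NIH 3T3 mouse fibroblasts given a mitogenic stimulus (e.g. PDGF or bFGF) for 10 h, then [3H]thymidine added. Cultured a further 21 h at 37 C, 5% CO2, then washed four times with DME. Acid-precipitable radioactivity extracted with cold 10% TCA, neutralized with 0.3 N NaOH, and counted by scintillation.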

NIH3T3 [2] = assay: Percent inhibition at 10 uM determined against mouse NIH 3T3 cells; format: functional; how it was run: as §1
NCI-H460 [3] = assay: Effect of 50 uM compound on NCI-H460 non-small cell lung cancer cells cycle progression in S phase by flow cytometry; format: functional, Homo sapiens
How it was run: (§2)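 NCI-H460 cells serum-starved 56 h, then released into complete medium containing compound (25 or 50 uM) or 0.1% DMSO vehicle for 16 h. Harvested, washed in cold PBS, fixed in 70% ethanol at 4 C for at least 4 h. Treated with ribonuclease and propidium iodide 30 min at 37 C. DNA content read by flow cytometry; percent of cells in G0-G1, S and G2-M.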

NCI-H460 [4] = assay: Effect of 25 uM compound on NCI-H460 non-small cell lung cancer cells cycle progression in G0G1 phase by flow cytometry; format: functional, Homo sapiens; how it was run: as §2
NCI-H460 [5] = assay: Effect of 50 uM compound on NCI-H460 non-small cell lung cancer cells cycle progression in G2-M phase by flow cytometry; format: functional, Homo sapiens; how it was run: as §2
NCI-H460 [6] = assay: Effect of 25 uM compound on NCI-H460 non-small cell lung cancer cells cycle progression in G2M phase by flow cytometry; format: functional, Homo sapiens; how it was run: as §2
NCI-H460 [7] = assay: Effect of 25 uM compound on NCI-H460 non-small cell lung cancer cells cycle progression in S phase by flow cytometry; format: functional, Homo sapiens; how it was run: as §2
NCI-H460 [8] = assay: Effect of 50 uM compound on NCI-H460 non-small cell lung cancer cells cycle progression in G0G1 phase by flow cytometry; format: functional, Homo sapiens; how it was run: as §2

OC(c1ccccc1)(c1ccccc1)c1ccccc1Cl
IC50 (NIH3T3 [1]): 2100 nM

OC(c1ccccc1)(c1ccc(Br)cc1)c1ccc(Br)cc1
IC50 (NIH3T3 [1]): 500 nM

OC(c1ccccc1)(c1ccccc1)C1CCCCC1
IC50 (NIH3T3 [1]): 9500 nM

N#CC(c1ccccc1)(c1ccccc1)C1CCCCC1
IC50 (NIH3T3 [1]): 900 nM

CCOC(=O)C(c1ccccc1)(c1ccccc1)N1CCCCC1
IC50 (NIH3T3 [1]): 2200 nM

CCOC(c1ccccc1)(c1ccccc1)c1ccc(-c2ccccc2)cc1
IC50 (NIH3T3 [1]): 2200 nM | inhibition at 10 µM (NIH3T3 [2]): 99%

OC(Cc1ccccc1)(c1ccccc1)c1ccccc1
Cell (NCI-H460 [3]): 25.09% | IC50 (NIH3T3 [1]): 400 nM | Cell (NCI-H460 [4]): 46.8% | inhibition at 10 µM (NIH3T3 [2]): 98% | Cell (NCI-H460 [5]): 5% | Cell (NCI-H460 [6]): 8.57% | Cell (NCI-H460 [7]): 44.63% | Cell (NCI-H460 [8]): 69.91%

OC(c1ccccc1)(c1ccccc1)c1ccc(Cl)cc1
IC50 (NIH3T3 [1]): 800 nM

N#CC(c1ccccc1)(c1ccccc1)c1ccccc1Cl
IC50 (NIH3T3 [1]): 2200 nM

OC(c1ccccc1)(c1ccccc1)c1cccc2ccccc12
IC50 (NIH3T3 [1]): 1600 nM

Oc1ccccc1C(O)(c1ccccc1)c1ccccc1Cl (stereo not given)
IC50 (NIH3T3 [1]): 1000 nM | inhibition at 10 µM (NIH3T3 [2]): 99%

Nc1ccc(C(O)(c2ccc(N)cc2)c2ccc(N)cc2)cc1
IC50 (NIH3T3 [1]): 200 nM

OC(c1ccccc1)(c1ccccc1)c1ccc(C(F)(F)F)cc1
IC50 (NIH3T3 [1]): 3100 nM

O=C(O)CC(c1ccccc1)(c1ccccc1)c1ccccc1Cl
IC50 (NIH3T3 [1]): 1200 nM

N#CC(c1ccccc1)(c1ccccc1)c1ccc([N+](=O)[O-])cc1
IC50 (NIH3T3 [1]): 1700 nM

Cc1ccc(C(O)(c2ccc(C)cc2)c2ccc(C)cc2)cc1
IC50 (NIH3T3 [1]): 3000 nM

O=[N+]([O-])c1ccc(C(O)(c2ccccc2)c2ccccc2)c(Cl)c1
IC50 (NIH3T3 [1]): 300 nM | inhibition at 10 µM (NIH3T3 [2]): 94%

Clc1ccccc1C(c1ccccc1)c1ccccc1 [2-CHLOROPHENYL-BISPHENYLMETHANE(MAJOR)]
IC50 (NIH3T3 [1]): 3900 nM

OC(c1ccccc1)(c1ccccc1)c1ccccc1 [TRIPHENYLMETHANOL]
IC50 (NIH3T3 [1]): 2000 nM | inhibition at 10 µM (NIH3T3 [2]): 99%
